Test results reported in ChEMBL document CHEMBL4346653, “A2B Adenosine Receptor Antagonists with Picomolar Potency” (J Med Chem, 2019).
pKi: −log10 of the molar value.

What was measured:
Homo sapiens = species on record: Homo sapiens; assay: Selectivity index, ratio of Ki for displacement of [3H]MSX-2 from recombinant human A2A adenosine receptor expressed in CHO cell membranes to Ki for displacement of [3H]PSB-603 from recombinant human A2B adenosine receptor expressed in CHO cell membranes
[1] = target: T1, Adenosine receptor A3 (Homo sapiens) (UniProt P0DMS8); assay: Displacement of [3H]PSB-11 from recombinant human A3 adenosine receptor expressed in CHO cell membranes at 1 uM measured after 45 mins in presence of adenosine deaminase by liquid scintillation counting method relative to control
T1 sequence (whole entry): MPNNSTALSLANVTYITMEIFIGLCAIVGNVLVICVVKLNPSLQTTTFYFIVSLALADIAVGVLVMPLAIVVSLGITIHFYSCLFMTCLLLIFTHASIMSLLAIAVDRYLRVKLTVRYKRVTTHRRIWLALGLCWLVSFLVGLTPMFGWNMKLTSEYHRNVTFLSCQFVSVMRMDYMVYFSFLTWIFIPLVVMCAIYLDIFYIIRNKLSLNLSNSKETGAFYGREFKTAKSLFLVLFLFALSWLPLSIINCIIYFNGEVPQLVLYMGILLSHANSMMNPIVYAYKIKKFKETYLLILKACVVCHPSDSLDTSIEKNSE
In short: (§1)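 Single-point competition binding at human AR subtype membranes, each against its own tritiated radioligand. The test compound is given at 1 μM, and the result is reported as percent inhibition of radioligand binding. The radioligand-specific footnotes give n = 3.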

Adenosine receptor A3 = target: T2, Adenosine receptor A3 (Homo sapiens, UniProt P0DMS8); assay: Displacement of [3H]PSB-11 from recombinant human A3 adenosine receptor expressed in CHO cell membranes measured after 45 mins in presence of adenosine deaminase by liquid scintillation counting method
T2 sequence (P0DMS8 whole entry): T1 sequence (whole entry)
In short: (§2)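 Competition binding on membranes of cells recombinantly expressing the human receptor (CHO or HEK cells), with tritiated radioligand per subtype: [3H]PSB-603 for A2B, [3H]MSX-2 for A2A, [3H]CCPA for A1, [3H]PSB-11 for A3. Ki ± SEM from n = 3, some from extrapolated curves. Weak binders are reported as % inhibition of radioligand binding at 1 μM.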

Adenosine receptor A2b = target: T3, Adenosine receptor A2b (Homo sapiens, UniProt P29275); assay: Displacement of [3H]PSB-603 from recombinant human A2B adenosine receptor expressed in CHO cell membranes measured after 75 mins in presence of adenosine deaminase by liquid scintillation counting method; in short: as §2
T3 sequence (P29275 whole entry): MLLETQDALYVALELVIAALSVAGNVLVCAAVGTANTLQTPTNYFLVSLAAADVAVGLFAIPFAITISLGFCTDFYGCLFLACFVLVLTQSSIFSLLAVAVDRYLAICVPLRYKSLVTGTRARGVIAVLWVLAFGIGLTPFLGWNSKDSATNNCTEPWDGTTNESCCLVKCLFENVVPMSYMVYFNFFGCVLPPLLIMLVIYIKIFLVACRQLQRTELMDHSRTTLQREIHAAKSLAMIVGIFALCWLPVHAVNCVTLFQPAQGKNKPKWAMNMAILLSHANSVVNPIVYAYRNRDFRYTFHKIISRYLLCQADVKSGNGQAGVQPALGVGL

Adenosine receptor A2a = Adenosine receptor A2a (Homo sapiens, UniProt P29274); assay: Displacement of [3H]MSX-2 from recombinant human A2A adenosine receptor expressed in CHO cell membranes measured after 30 mins in presence of adenosine deaminase by liquid scintillation counting method; in short: as §2
Adenosine receptor A2a, sequence (P29274 whole entry): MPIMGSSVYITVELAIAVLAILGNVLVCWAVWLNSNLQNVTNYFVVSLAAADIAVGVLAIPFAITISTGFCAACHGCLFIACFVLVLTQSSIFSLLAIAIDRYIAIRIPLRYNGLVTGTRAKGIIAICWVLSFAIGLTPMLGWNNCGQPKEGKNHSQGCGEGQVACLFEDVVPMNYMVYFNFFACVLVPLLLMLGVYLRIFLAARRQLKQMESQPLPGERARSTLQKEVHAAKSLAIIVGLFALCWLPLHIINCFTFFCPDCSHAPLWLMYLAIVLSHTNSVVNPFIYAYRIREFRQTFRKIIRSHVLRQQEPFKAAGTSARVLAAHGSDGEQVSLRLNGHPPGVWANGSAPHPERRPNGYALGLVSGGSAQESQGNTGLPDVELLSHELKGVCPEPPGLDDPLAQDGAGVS

Adenosine receptor A1 = target: T4, Adenosine receptor A1 (Homo sapiens, UniProt P30542); assay: Displacement of [3H]CCPA from recombinant human A1 adenosine receptor expressed in CHO cell membranes measured after 90 mins in presence of adenosine deaminase by liquid scintillation counting method; in short: as §2
T4 sequence (P30542 whole entry): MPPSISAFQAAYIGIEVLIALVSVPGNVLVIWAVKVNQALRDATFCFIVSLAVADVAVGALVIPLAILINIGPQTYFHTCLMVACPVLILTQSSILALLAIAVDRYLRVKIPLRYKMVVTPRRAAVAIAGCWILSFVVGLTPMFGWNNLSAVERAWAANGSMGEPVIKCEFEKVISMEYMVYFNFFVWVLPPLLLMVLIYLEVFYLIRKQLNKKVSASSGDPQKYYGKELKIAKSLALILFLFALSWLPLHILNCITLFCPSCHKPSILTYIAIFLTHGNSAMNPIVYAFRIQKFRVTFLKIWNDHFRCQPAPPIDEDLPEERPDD

[2] = target: T5, Adenosine receptor A1 (Homo sapiens) (UniProt P30542); assay: Displacement of [3H]CCPA from recombinant human A1 adenosine receptor expressed in CHO cell membranes at 1 uM measured after 90 mins in presence of adenosine deaminase by liquid scintillation counting method relative to control; in short: as §1
T5 sequence (whole entry): T4 sequence (P30542 whole entry)

inhibition [1] [%]	pKi (Adenosine receptor A3)	pKi (Adenosine receptor A2b)	pKi (Adenosine receptor A2a)	pKi (Adenosine receptor A1)	inhibition [2] [%]	Compound	Ratio Ki (Homo sapiens)
27	< 6.00	9.19	6.91	6.44	–	CCCn1c(=O)[nH]c2nc(-c3ccc(S(=O)(=O)N4CCN(c5ccccc5)CC4)cc3)[nH]c2c1=O	190
32	< 6.00	9.61	6.68	6.31	–	CCCn1c(=O)[nH]c2nc(-c3ccc(S(=O)(=O)N4CCN(Cc5ccc(N=[N+]=[N-])cc5)CC4)cc3)[nH]c2c1=O	850
28	< 6.00	8.37	6.49	< 6.00	24	CCCn1c(=O)c2[nH]c(-c3ccc(S(=O)(=O)N4CCN(c5ccc(Cl)cc5)CC4)cc3)nc2n(CC)c1=O	75
25	< 6.00	9.36	6.85	6.38	–	CCCn1c(=O)[nH]c2nc(-c3ccc(S(=O)(=O)N4CCN(c5ccccc5C)CC4)cc3)[nH]c2c1=O	320
7	< 6.00	7.32	6.85	6.48	–	CCCn1c(=O)[nH]c2nc(-c3ccc(S(=O)(=O)N4CCN(C)CC4)cc3)[nH]c2c1=O	3
20	< 6.00	9.86	7.05	< 6.00	28	CCCn1c(=O)[nH]c2nc(-c3ccc(S(=O)(=O)N4CCN(c5ccccc5Br)CC4)cc3)[nH]c2c1=O	650
21	< 6.00	8.37	7.01	6.45	–	CCCn1c(=O)[nH]c2nc(-c3ccc(S(=O)(=O)N4CCN(c5ccc(O)cc5)CC4)cc3)[nH]c2c1=O	20
41	< 6.00	8.45	7.03	< 6.00	37	CCCn1c(=O)[nH]c2nc(-c3ccc(S(=O)(=O)N4CCN(c5ccc(O)c(Cl)c5)CC4)cc3)[nH]c2c1=O	> 30
28	< 6.00	9.82	7.11	< 6.00	31	CCCn1c(=O)[nH]c2nc(-c3ccc(S(=O)(=O)N4CCN(Cc5ccc(Br)cc5)CC4)cc3)[nH]c2c1=O	510
4	< 6.00	8.77	6.45	5.98	–	CCCn1c(=O)[nH]c2nc(-c3ccc(S(=O)(=O)N(C)CCc4ccccc4)cc3)[nH]c2c1=O	210
-2	< 6.00	8.15	6.53	< 6.00	15	CCCn1c(=O)[nH]c2nc(-c3ccc(S(=O)(=O)N4CCN(c5ccccc5)C(C)C4)cc3)[nH]c2c1=O (stereo not drawn)	40

Second part, the compound before the results:

Compound	inhibition [1] [%]	pKi (Adenosine receptor A3)	pKi (Adenosine receptor A2b)	pKi (Adenosine receptor A2a)	pKi (Adenosine receptor A1)	inhibition [2] [%]	Ratio Ki (Homo sapiens)
CCCn1c(=O)[nH]c2nc(-c3ccc(S(=O)(=O)N4CCN(Cc5ccc(OCCO)cc5)CC4)cc3)[nH]c2c1=O	17	< 6.00	7.91	6.62	6.25	–	20
CCCn1c(=O)[nH]c2nc(-c3ccc(S(=O)(=O)N4CCN(c5ccccc5Cl)CC4)cc3)[nH]c2c1=O	32	< 6.00	9.39	6.69	< 6.00	25	510
CCCn1c(=O)[nH]c2nc(-c3ccc(S(=O)(=O)N4CCN(C(=O)c5ccccc5)CC4)cc3)[nH]c2c1=O	26	< 6.00	8.24	6.84	< 6.00	15	30
CCCn1c(=O)[nH]c2nc(-c3ccc(S(=O)(=O)N4CCN(c5ccc(Cl)c(O)c5)CC4)cc3)[nH]c2c1=O	31	< 6.00	9.38	7.39	6.95	–	100
CCCn1c(=O)[nH]c2nc(-c3ccc(S(=O)(=O)N4CCN(Cc5cc(F)cc(OC)c5)CC4)cc3)[nH]c2c1=O	12	< 6.00	8.99	6.80	< 6.00	31	160
CCCn1c(=O)[nH]c2nc(-c3ccc(S(=O)(=O)N4CCN(Cc5cccc(OC)c5)CC4)cc3)[nH]c2c1=O	27	< 6.00	8.89	6.88	6.69	–	100
CCCn1c(=O)[nH]c2nc(-c3ccc(S(=O)(=O)N4CCN(c5ccc(Cl)c(OC)c5)CC4)cc3)[nH]c2c1=O	46	< 6.00	9.67	7.45	6.27	–	160
CCCn1c(=O)[nH]c2nc(-c3ccc(S(=O)(=O)N4CCN(Cc5cccc(C)c5)CC4)cc3)[nH]c2c1=O	17	< 6.00	9.40	6.72	6.10	–	480
CCCn1c(=O)[nH]c2nc(-c3ccc(S(=O)(=O)N4CCN(c5ccc(OCCO)cc5)CC4)cc3)[nH]c2c1=O	23	< 6.00	8.22	6.77	< 6.00	24	30
CCCn1c(=O)[nH]c2nc(-c3ccc(S(=O)(=O)N4CCN(Cc5ccc(F)c(OC)c5)CC4)cc3)[nH]c2c1=O	-5	< 6.00	9.20	6.87	< 6.00	25	220
CCCn1c(=O)[nH]c2nc(-c3ccc(S(=O)(=O)N(C)C)cc3)[nH]c2c1=O	–	5.91	7.73	7.28	6.72	–	3
CCCn1c(=O)[nH]c2nc(-c3ccc(S(=O)(=O)N4CCN(c5ccc(F)cc5)CC4)cc3)[nH]c2c1=O	38	< 6.00	9.19	6.97	< 6.00	14	170
CCCn1c(=O)[nH]c2nc(-c3ccc(S(=O)(=O)N4CCN(c5cccc(OC)c5)CC4)cc3)[nH]c2c1=O	-1	< 6.00	9.21	6.71	< 6.00	-3	320
CCCn1c(=O)[nH]c2nc(-c3ccc(S(=O)(=O)N4CCN(Cc5ccc(OC)c(F)c5)CC4)cc3)[nH]c2c1=O	15	< 6.00	9.05	6.61	< 6.00	24	270
CCCn1c(=O)[nH]c2nc(-c3ccc(S(=O)(=O)N4CCN(Cc5ccc(OCCOCCOC)cc5)CC4)cc3)[nH]c2c1=O	30	< 6.00	8.15	6.50	6.00	–	50
